The results in this text go back to ChEMBL document CHEMBL1138525 (J Med Chem, 2009).

Molecules are shown by their SMILES. The source made the active and inactive calls. The calls are words filed in the database; no cut-off is given here.

One may read the IC50 as the concentration that gives 50% inhibition. A word on the inhibition: it is how much of the control response was suppressed.

Assay [1] deals with P2Y purinoceptor 2 (Homo sapiens), P41231 [R177A,R180A]. The assay can be described thus: Agonist activity at N-terminal HA epitope-tagged human P2Y2 receptor R177A_R180A double mutant expressed in human 1321N1 cells assessed as increase in intracellular calcium level relative to carbachol. The assay is classed as functional, cell-based. A digest of the protocol: (§1)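 Retrovirally transduced stable 1321N1 astrocytoma lines (wild-type lines of differing expression, or mutants) in suspension, loaded with Oregon Green BAPTA-1/AM for 1 h at room temperature. Cells were plated at 150000 per well in Krebs-HEPES pH 7.4 and held 20 min at 28 °C in the dark. Agonist was then injected, with fluorescence read at ex 485/em 520 nm for 60 × 0.4 s.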
(Calcium flux is commonly read through the fluorescence of an indicator in the cells.)

Assay [2] deals with P2Y purinoceptor 2 (Homo sapiens), P41231 [R177A]. The assay can be described thus: Agonist activity at N-terminal HA epitope-tagged human P2Y2 receptor R177A mutant expressed in human 1321N1 cells assessed as increase in intracellular calcium level relative to carbachol. The assay is classed as functional, cell-based. The method, boiled down: as §1
Assay [3] concerns P2Y purinoceptor 2 (Homo sapiens), P41231 [Y114A]. The assay can be described thus: Agonist activity at N-terminal HA epitope-tagged human P2Y2 receptor Y114A mutant expressed in human 1321N1 cells assessed as increase in intracellular calcium level relative to carbachol. The format is functional, cell-based. The method, boiled down:
as §1

In assay [4] the test system is P2Y purinoceptor 2 (Homo sapiens), P41231 [C278S]. The assay can be described thus: Agonist activity at N-terminal HA epitope-tagged human P2Y2 receptor C278S mutant expressed in human 1321N1 cells assessed as increase in intracellular calcium level relative to carbachol. The assay is classed as functional, cell-based. A digest of the protocol:
as §1

Assay [5] deals with P2Y purinoceptor 2 (Homo sapiens), P41231 [Y198A]. The assay can be described thus: Agonist activity at N-terminal HA epitope-tagged human P2Y2 receptor Y198A mutant expressed in human 1321N1 cells assessed as increase in intracellular calcium level relative to carbachol. The format is functional, cell-based. The method, boiled down:
as §1

Assay [6] relates to P2Y purinoceptor 2 (Homo sapiens), P41231 [R180A]. The assay can be described thus: Agonist activity at N-terminal HA epitope-tagged human P2Y2 receptor R180A mutant expressed in human 1321N1 cells assessed as increase in intracellular calcium level relative to carbachol. The assay is classed as functional, cell-based. The method, boiled down:
as §1

The test system of assay [7] is P2Y purinoceptor 2 (Homo sapiens), P41231 [S296A]. In words: Agonist activity at N-terminal HA epitope-tagged human P2Y2 receptor S296A mutant expressed in human 1321N1 cells assessed as increase in intracellular calcium level relative to carbachol. The format is functional, cell-based. A digest of the protocol:
as §1

Assay [8] deals with T1, P2Y purinoceptor 2 (Homo sapiens, UniProt P41231). In words: Agonist activity at N-terminal HA epitope-tagged wild type 4 human P2Y2 receptor expressed in human 1321N1 cells assessed as increase in intracellular calcium level relative to carbachol. The assay is classed as functional, cell-based. The method, boiled down:
as §1

For assay [9], the system named is P2Y purinoceptor 2 (Homo sapiens), P41231 [R194H]. In words: Agonist activity at N-terminal HA epitope-tagged human P2Y2 receptor R194H mutant expressed in human 1321N1 cells assessed as increase in intracellular calcium level relative to carbachol. The format is functional, cell-based. The method, boiled down: as §1
Assay [10] deals with P2Y purinoceptor 2 (Homo sapiens), P41231 [Y118A]. In words: Agonist activity at N-terminal HA epitope-tagged human P2Y2 receptor Y118A mutant expressed in human 1321N1 cells assessed as increase in intracellular calcium level relative to carbachol. The assay is classed as functional, cell-based. A digest of the protocol:
as §1

Assay [11] deals with T1, P2Y purinoceptor 2. The assay can be described thus: Agonist activity at N-terminal HA epitope-tagged wild type 3 human P2Y2 receptor expressed in human 1321N1 cells assessed as increase in intracellular calcium level relative to carbachol. The format is functional, cell-based. A digest of the protocol: as §1
The test system of assay [12] is P2Y purinoceptor 2 (Homo sapiens), P41231 [R272A]. In words: Agonist activity at N-terminal HA epitope-tagged human P2Y2 receptor R272A mutant expressed in human 1321N1 cells assessed as increase in intracellular calcium level up to 300 uM relative to carbachol. The format is functional, cell-based. A digest of the protocol:
as §1

The target of assay [13] is P2Y purinoceptor 2 (Homo sapiens, UniProt P41231, Y118A). The assay can be described thus: Antagonist activity at N-terminal HA epitope-tagged human P2Y2 receptor Y118A mutant expressed in human 1321N1 cells assessed as inhibition of UTP-induced calcium mobilization. The assay is classed as functional, cell-based. The method, boiled down:
(§2)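 1321N1 cells expressing wild-type or mutant receptor were dye-loaded with Oregon Green BAPTA-1/AM in Krebs-HEPES pH 7.4. Antagonist was preincubated for 20 min at 28 °C in the dark. Cells were then stimulated with UTP at a concentration giving 80-90% of maximal response. Calcium fluorescence read at 520 nm (excitation 485 nm).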

Assay [14] deals with P2Y purinoceptor 2 (Homo sapiens, UniProt P41231, R177A/R180A). In words: Antagonist activity at N-terminal HA epitope-tagged human P2Y2 receptor R177A_R180A double mutant expressed in human 1321N1 cells assessed as inhibition of UTP-induced calcium mobilization. The assay is classed as functional, cell-based. The method, boiled down:
as §2

Assay [15] deals with P2Y purinoceptor 2 (Homo sapiens), P41231 [R177A]. The assay can be described thus: Antagonist activity at N-terminal HA epitope-tagged human P2Y2 receptor R177A mutant expressed in human 1321N1 cells assessed as inhibition of UTP-induced calcium mobilization. The assay is classed as functional, cell-based. The conditions noted are these: concentration not given here.
Assay [16] deals with T1, P2Y purinoceptor 2. The assay can be described thus: Antagonist activity at N-terminal HA epitope-tagged wild type 3 human P2Y2 receptor expressed in human 1321N1 cells assessed as inhibition of UTP-induced calcium mobilization. The format is functional, cell-based. The method, boiled down: as §2
For assay [17], the target named is P2Y purinoceptor 2 (Homo sapiens, UniProt P41231, Y114A). In words: Antagonist activity at N-terminal HA epitope-tagged human P2Y2 receptor Y114A mutant expressed in human 1321N1 cells assessed as inhibition of UTP-induced calcium mobilization. The format is functional, cell-based. A digest of the protocol: as §2
The target in assay [18] is P2Y purinoceptor 2 (Homo sapiens, UniProt P41231, C278S). In words: Antagonist activity at N-terminal HA epitope-tagged human P2Y2 receptor C278S mutant expressed in human 1321N1 cells assessed as inhibition of UTP-induced calcium mobilization. The format is functional, cell-based. A digest of the protocol: as §2
In assay [19] the test system is P2Y purinoceptor 2 (Homo sapiens), P41231 [UNDEFINED MUTATION]. The assay can be described thus: Ratio of IC50 for N-terminal HA epitope-tagged human P2Y2 receptor C278S mutant to IC50 for wild type 3 human P2Y2 receptor.
Assay [20] relates to P2Y purinoceptor 2 (Homo sapiens), P41231 [R180A]. In words: Antagonist activity at N-terminal HA epitope-tagged human P2Y2 receptor R180A mutant expressed in human 1321N1 cells assessed as inhibition of UTP-induced calcium mobilization. The assay is classed as functional, cell-based. The conditions noted are these: concentration not given here.
For assay [21], the target named is P2Y purinoceptor 2 (Homo sapiens, UniProt P41231, Y198A). The assay can be described thus: Antagonist activity at N-terminal HA epitope-tagged human P2Y2 receptor Y198A mutant expressed in human 1321N1 cells assessed as inhibition of UTP-induced calcium mobilization. The assay is classed as functional, cell-based. A digest of the protocol: as §2
P2Y purinoceptor 2 (Homo sapiens, UniProt P41231, Y198A), sequence (P41231 whole entry Y198A): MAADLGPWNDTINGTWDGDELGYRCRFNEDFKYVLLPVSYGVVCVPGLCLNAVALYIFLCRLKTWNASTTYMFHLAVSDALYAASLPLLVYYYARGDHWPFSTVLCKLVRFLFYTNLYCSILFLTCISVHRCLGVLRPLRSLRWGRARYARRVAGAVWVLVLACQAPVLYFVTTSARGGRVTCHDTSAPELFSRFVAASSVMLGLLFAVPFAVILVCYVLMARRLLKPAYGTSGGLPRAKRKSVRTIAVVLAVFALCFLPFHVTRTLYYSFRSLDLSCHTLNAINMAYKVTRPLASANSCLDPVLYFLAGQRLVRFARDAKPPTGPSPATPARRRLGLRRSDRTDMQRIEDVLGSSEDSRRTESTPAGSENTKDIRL

T1 sequence (P41231 whole entry): as the sequence (P41231 whole entry Y198A) above, with A198Y counted along it
P2Y purinoceptor 2 (Homo sapiens), P41231 [R180A], sequence (P41231 whole entry R180A): as the sequence (P41231 whole entry Y198A) above, with R180A, A198Y counted along it
P2Y purinoceptor 2 (Homo sapiens), P41231 [R177A], sequence (P41231 whole entry R177A): as the sequence (P41231 whole entry Y198A) above, with R177A, A198Y counted along it
P2Y purinoceptor 2 (Homo sapiens, UniProt P41231, R177A/R180A), sequence (P41231 whole entry R177A/R180A): as the sequence (P41231 whole entry Y198A) above, with R177A, R180A, A198Y counted along it
P2Y purinoceptor 2 (Homo sapiens), P41231 [R177A,R180A], sequence (P41231 whole entry R177A/R180A): as the sequence (P41231 whole entry Y198A) above, with R177A, R180A, A198Y counted along it
P2Y purinoceptor 2 (Homo sapiens, UniProt P41231, C278S), sequence (P41231 whole entry C278S): as the sequence (P41231 whole entry Y198A) above, with A198Y, C278S counted along it
P2Y purinoceptor 2 (Homo sapiens), P41231 [C278S], sequence (P41231 whole entry C278S): as the sequence (P41231 whole entry Y198A) above, with A198Y, C278S counted along it
P2Y purinoceptor 2 (Homo sapiens), P41231 [R194H], sequence (P41231 whole entry R194H): as the sequence (P41231 whole entry Y198A) above, with R194H, A198Y counted along it
P2Y purinoceptor 2 (Homo sapiens), P41231 [Y118A], sequence (P41231 whole entry Y118A): as the sequence (P41231 whole entry Y198A) above, with Y118A, A198Y counted along it
P2Y purinoceptor 2 (Homo sapiens, UniProt P41231, Y118A), sequence (P41231 whole entry Y118A): as the sequence (P41231 whole entry Y198A) above, with Y118A, A198Y counted along it
P2Y purinoceptor 2 (Homo sapiens), P41231 [UNDEFINED MUTATION], sequence (P41231 whole entry, looked up, stated change not applied): as the sequence (P41231 whole entry Y198A) above, with A198Y counted along it
P2Y purinoceptor 2 (Homo sapiens), P41231 [R272A], sequence (P41231 whole entry R272A): as the sequence (P41231 whole entry Y198A) above, with A198Y, R272A counted along it
P2Y purinoceptor 2 (Homo sapiens), P41231 [Y198A], sequence (P41231 whole entry Y198A): as the sequence (P41231 whole entry Y198A) above
P2Y purinoceptor 2 (Homo sapiens), P41231 [S296A], sequence (P41231 whole entry S296A): as the sequence (P41231 whole entry Y198A) above, with A198Y, S296A counted along it
P2Y purinoceptor 2 (Homo sapiens, UniProt P41231, Y114A), sequence (P41231 whole entry Y114A): as the sequence (P41231 whole entry Y198A) above, with Y114A, A198Y counted along it
P2Y purinoceptor 2 (Homo sapiens), P41231 [Y114A], sequence (P41231 whole entry Y114A): as the sequence (P41231 whole entry Y198A) above, with Y114A, A198Y counted along it

Take `O=c1ccn([C@@H]2O[C@H](COP(=O)(O)OP(=O)(O)OP(=O)(O)OP(=O)(O)OC[C@H]3O[C@@H](n4ccc(=O)[nH]c4=O)[C@H](O)[C@@H]3O)[C@@H](O)[C@H]2O)c(=O)[nH]1`: the Efficacy in assay [1] came to 101%; in assay [2], 102%; in assay [3], 142%; in assay [5] it was 127%; in assay [6], 72%; in assay [7], 5%. Further, the Efficacy in [8] is 98%; in [9] it was 85%; in assay [10] it was 25%; in assay [11], 60%. The Efficacy result in assay [4] and in assay [12] was “inactive” in each case.
On to `Nc1c(S(=O)(=O)O)cc(Nc2ccc(Nc3nc(Cl)nc(Nc4cccc(S(=O)(=O)O)c4)n3)c(S(=O)(=O)O)c2)c2c1C(=O)c1ccccc1C2=O` [RB 2], for which the IC50 was 1570 nM in assay [13]; 18.6 µM in assay [14]; 1620 nM in assay [16]; above 100 µM in [17]; 1050 nM in [18]; 9.3 µM in [21]. For the same compound, the inhibition in [15] and in [20] was 55% each time. The Ratio IC50 in [19] was found to be 0.6.
